Data as given in ChEMBL document CHEMBL4339192, “De Novo Designed Amphipathic α-Helical Antimicrobial Peptides Incorporating Dab and Dap Residues on the Polar Face To Treat the Gram-Negative Pathogen, Acinetobacter baumannii” (J Med Chem, 2019).
Converted amounts (≈) assume the structure as drawn. Where a SMILES comes first, the peptide text is derived from it. [ ]: non-standard residue; d: D form. Dab = NCC[C@H](N)C(=O)O

Legend:
Acinetobacter baumannii [1] = assay: Antibacterial activity against Acinetobacter baumannii isolate 1007660 measured after 24 hrs by microtiter dilution method; type: functional; settings: isolate 1007660, 24 h
In short: (§1)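 Broth microdilution in Mueller-Hinton (MH) medium. […] Plates were incubated 24 h at 37 °C. MIC was the lowest peptide concentration that inhibited growth, based on three sets of replicates.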

Acinetobacter baumannii [2] = assay: Antibacterial activity against Acinetobacter baumannii isolate 965463 measured after 24 hrs by microtiter dilution method; type: functional; settings: isolate 965463, 24 h; in short: as §1
[3] = Therapeutic index, ratio of HC50 for human RBC to MIC for polymyxin B/colistin-resistant Acinetobacter baumannii M89955; type: toxicity; settings: human red blood cells, read-out: TI
In short: (§2)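 T.I. = HC50/MIC. For HC50, peptide (quantified by amino acid analysis) was two-fold serially diluted over 12 concentrations up to 1000 μg/mL. It was incubated with 1% fresh human erythrocytes in PBS, pH 7.4, for 18 h at 37 °C. After 800g centrifugation, hemoglobin was read at 570 nm against water (100%) and no-peptide (0%) controls. HC50 came from a lysis-versus-concentration plot, average of 3 replicates.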

Acinetobacter baumannii [4] = assay: Antibacterial activity against Acinetobacter baumannii isolate 1035794 measured after 24 hrs by microtiter dilution method; type: functional; settings: isolate 1035794, 24 h; in short: as §1
Acinetobacter baumannii [5] = assay: Antibacterial activity against polymyxin B/colistin-resistant Acinetobacter baumannii M89941 measured after 24 hrs by microtiter dilution method; type: functional; settings: M89941, 24 h; in short: as §1
[6] = Therapeutic index, ratio of HC50 for human RBC to MIC for polymyxin B/colistin-resistant Acinetobacter baumannii M89953; type: toxicity; settings: human red blood cells, read-out: TI; in short: as §2
[7] = Therapeutic index, ratio of HC50 for human RBC to MIC for polymyxin B/colistin-resistant Acinetobacter baumannii M89963; type: toxicity; settings: human red blood cells, read-out: TI; in short: as §2
Acinetobacter baumannii [8] = assay: Antibacterial activity against Acinetobacter baumannii isolate 1002956 measured after 24 hrs by microtiter dilution method; type: functional; settings: isolate 1002956, 24 h; in short: as §1
[9] = Therapeutic index, ratio of HC50 for human RBC to MIC for polymyxin B/colistin-resistant Acinetobacter baumannii M89941; type: toxicity; settings: human red blood cells, read-out: TI; in short: as §2
Acinetobacter baumannii [10] = assay: Antibacterial activity against Acinetobacter baumannii isolate 1017395 measured after 24 hrs by microtiter dilution method; type: functional; settings: isolate 1017395, 24 h; in short: as §1
Acinetobacter baumannii [11] = assay: Antibacterial activity against Acinetobacter baumannii isolate 1010245 measured after 24 hrs by microtiter dilution method; type: functional; settings: isolate 1010245, 24 h; in short: as §1
[12] = Therapeutic index, ratio of HC50 for human RBC to MIC for polymyxin B/colistin-resistant Acinetobacter baumannii M89952; type: toxicity; settings: human red blood cells, read-out: TI; in short: as §2
Acinetobacter baumannii [13] = assay: Antibacterial activity against Acinetobacter baumannii isolate 964304 measured after 24 hrs by microtiter dilution method; type: functional; settings: isolate 964304, 24 h; in short: as §1
[14] = Therapeutic index, ratio of HC50 for human RBC to MIC for polymyxin B/colistin-resistant Acinetobacter baumannii M89951; type: toxicity; settings: human red blood cells, read-out: TI; in short: as §2
Acinetobacter baumannii [15] = assay: Antibacterial activity against Acinetobacter baumannii 649 measured after 24 hrs in presence of 25% human serum by microtiter dilution method; type: functional; settings: Acinetobacter baumannii, 649, 24 h
In short: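 Blood strain 649 was tested by MH broth microdilution with and without 25% (v/v) human serum added to the medium. The test used a final inoculum of 5 × 10^5 cfu/mL and incubation at 37 °C. The ratio is the MIC in serum over the MIC in MH alone.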

Acinetobacter baumannii [16] = assay: Antibacterial activity against Acinetobacter baumannii 649 measured after 24 hrs by microtiter dilution method; type: functional; settings: Acinetobacter baumannii, 649, 24 h; in short: as §1
[17] = Therapeutic index, ratio of HC50 for human RBC to MIC for polymyxin B/colistin-resistant Acinetobacter baumannii M89949; type: toxicity; settings: human red blood cells, read-out: TI; in short: as §2
Acinetobacter baumannii [18] = assay: Antibacterial activity against polymyxin B/colistin-resistant Acinetobacter baumannii M89951 measured after 24 hrs by microtiter dilution method; type: functional; settings: M89951, 24 h; in short: as §1
Acinetobacter baumannii [19] = assay: Antibacterial activity against polymyxin B/colistin-resistant Acinetobacter baumannii M89955 measured after 24 hrs by microtiter dilution method; type: functional; settings: M89955, 24 h; in short: as §1
Acinetobacter baumannii [20] = assay: Antibacterial activity against Acinetobacter baumannii isolate 981650 measured after 24 hrs by microtiter dilution method; type: functional; settings: isolate 981650, 24 h; in short: as §1
Acinetobacter baumannii [21] = assay: Antibacterial activity against Acinetobacter baumannii isolate 963659 measured after 24 hrs by microtiter dilution method; type: functional; settings: isolate 963659, 24 h; in short: as §1
Acinetobacter baumannii [22] = assay: Antibacterial activity against polymyxin B/colistin-resistant Acinetobacter baumannii M89952 measured after 24 hrs by microtiter dilution method; type: functional; settings: M89952, 24 h; in short: as §1
Acinetobacter baumannii [23] = assay: Antibacterial activity against Acinetobacter baumannii isolate 1018887 measured after 24 hrs by microtiter dilution method; type: functional; settings: isolate 1018887, 24 h; in short: as §1
Acinetobacter baumannii [24] = assay: Antibacterial activity against Acinetobacter baumannii isolate 9383370 measured after 24 hrs by microtiter dilution method; type: functional; settings: isolate 9383370, 24 h; in short: as §1
Acinetobacter baumannii [25] = assay: Antibacterial activity against Acinetobacter baumannii isolate 1001611 measured after 24 hrs by microtiter dilution method; type: functional; settings: isolate 1001611, 24 h; in short: as §1
Acinetobacter baumannii [26] = assay: Antibacterial activity against Acinetobacter baumannii isolate 968886 measured after 24 hrs by microtiter dilution method; type: functional; settings: isolate 968886, 24 h; in short: as §1
Acinetobacter baumannii [27] = assay: Antibacterial activity against Acinetobacter baumannii isolate 1021371 measured after 24 hrs by microtiter dilution method; type: functional; settings: isolate 1021371, 24 h; in short: as §1
Acinetobacter baumannii [28] = assay: Antibacterial activity against Acinetobacter baumannii isolate 1035166 measured after 24 hrs by microtiter dilution method; type: functional; settings: isolate 1035166, 24 h; in short: as §1
Acinetobacter baumannii [29] = assay: Antibacterial activity against polymyxin B/colistin-resistant Acinetobacter baumannii M89953 measured after 24 hrs by microtiter dilution method; type: functional; settings: M89953, 24 h; in short: as §1
Acinetobacter baumannii [30] = assay: Antibacterial activity against Acinetobacter baumannii isolate 977751 measured after 24 hrs by microtiter dilution method; type: functional; settings: isolate 977751, 24 h; in short: as §1
Acinetobacter baumannii [31] = assay: Antibacterial activity against Acinetobacter baumannii isolate 961997 measured after 24 hrs by microtiter dilution method; type: functional; settings: isolate 961997, 24 h; in short: as §1
Acinetobacter baumannii [32] = assay: Antibacterial activity against Acinetobacter baumannii isolate 952654 measured after 24 hrs by microtiter dilution method; type: functional; settings: isolate 952654, 24 h; in short: as §1
[33] = Hemolytic activity against human RBC measured after 18 hrs by spectrophotometric method; type: ADME, cell-based, Erythrocyte; settings: human red blood cells (erythrocytes)
In short: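 Peptide (amount by amino acid analysis), two-fold serial dilutions at 12 concentrations up to 1000 μg/mL, with 1% human erythrocytes in PBS pH 7.4, 37 °C, 18 h. Unlysed cells removed by centrifugation (800g); hemoglobin read at 570 nm. Water-lysed cells = 100%, no-peptide cells = 0%. HC50 from plot of % lysis vs concentration (μM), average of 3 replicates.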

Acinetobacter baumannii [34] = assay: Antibacterial activity against polymyxin B/colistin-resistant Acinetobacter baumannii M89963 measured after 24 hrs by microtiter dilution method; type: functional; settings: M89963, 24 h; in short: as §1
Acinetobacter baumannii [35] = assay: Antibacterial activity against polymyxin B/colistin-resistant Acinetobacter baumannii M89949 measured after 24 hrs by microtiter dilution method; type: functional; settings: M89949, 24 h; in short: as §1
Acinetobacter baumannii [36] = assay: Antibacterial activity against Acinetobacter baumannii isolate 963618 measured after 24 hrs by microtiter dilution method; type: functional; settings: isolate 963618, 24 h; in short: as §1
Acinetobacter baumannii [37] = assay: Antibacterial activity against Acinetobacter baumannii isolate 1010282 measured after 24 hrs by microtiter dilution method; type: functional; settings: isolate 1010282, 24 h; in short: as §1

## CC(=O)N[C@H](CCCCN)C(=O)N[C@H](CC(C)C)C(=O)N[C@@H](CCN)C(=O)N[C@H](CO)C(=O)N[C@H](CC(C)C)C(=O)N[C@H](CC(C)C)C(=O)N[C@@H](CCN)C(=O)N[C@@H](C(=O)N[C@H](CC(C)C)C(=O)N[C@H](CO)C(=O)N[C@@H](CCN)C(=O)N[C@H](C)C(=O)N[C@H](CCCCN)C(=O)N[C@H](C)C(=O)N[C@H](C)C(=O)N[C@H](CCCCN)C(=O)N[C@H](CC(C)C)C(=O)N[C@@H](CCN)C(=O)N[C@@H](C(=O)N[C@H](CC(C)C)C(=O)N[C@H](CC(C)C)C(=O)N[C@@H](CCN)C(=O)N[C@H](C)C(=O)N[C@H](CC(C)C)C(=O)N[C@H](CO)C(=O)N[C@H](CO)C(N)=O)[C@H](C)O)[C@H](C)O (Ac-[dK][dL][Dab][dS][dL][dL][Dab][dT][dL][dS][Dab][dA][dK][dA][dA][dK][dL][Dab][dT][dL][dL][Dab][dA][dL][dS][dS]-NH2)
Acinetobacter baumannii [1]
  MIC: 0.4 µM (≈ 1.07 µg/mL)
Acinetobacter baumannii [2]
  MIC: 0.7 µM (≈ 1.88 µg/mL)
[3]
  selectivity ratio: > 1010
Acinetobacter baumannii [4]
  MIC: 0.7 µM (≈ 1.88 µg/mL)
Acinetobacter baumannii [5]
  MIC: 0.4 µM (≈ 1.07 µg/mL)
[6]
  selectivity ratio: > 1010
[7]
  selectivity ratio: > 1010
Acinetobacter baumannii [8]
  MIC: 0.4 µM (≈ 1.07 µg/mL)
[9]
  selectivity ratio: > 1010
Acinetobacter baumannii [10]
  MIC: 0.7 µM (≈ 1.88 µg/mL)
Acinetobacter baumannii [11]
  MIC: 0.4 µM (≈ 1.07 µg/mL)
[12]
  selectivity ratio: > 1010
Acinetobacter baumannii [13]
  MIC: 0.7 µM (≈ 1.88 µg/mL)
[14]
  selectivity ratio: > 1010
Acinetobacter baumannii [15]
  MIC: 0.7 µM
Acinetobacter baumannii [16]
  MIC: 0.4 µM (≈ 1.07 µg/mL)
[17]
  selectivity ratio: > 1010
Acinetobacter baumannii [18]
  MIC: 0.7 µM (≈ 1.88 µg/mL)
Acinetobacter baumannii [19]
  MIC: 0.7 µM (≈ 1.88 µg/mL)
Acinetobacter baumannii [20]
  MIC: 0.4 µM (≈ 1.07 µg/mL)
Acinetobacter baumannii [21]
  MIC: 0.7 µM (≈ 1.88 µg/mL)
Acinetobacter baumannii [22]
  MIC: 0.7 µM (≈ 1.88 µg/mL)
Acinetobacter baumannii [23]
  MIC: 0.7 µM (≈ 1.88 µg/mL)
Acinetobacter baumannii [24]
  MIC: 0.7 µM (≈ 1.88 µg/mL)
Acinetobacter baumannii [25]
  MIC: 0.4 µM (≈ 1.07 µg/mL)
Acinetobacter baumannii [26]
  MIC: 0.7 µM (≈ 1.88 µg/mL)
Acinetobacter baumannii [27]
  MIC: 0.4 µM (≈ 1.07 µg/mL)
Acinetobacter baumannii [28]
  MIC: 0.7 µM (≈ 1.88 µg/mL)
Acinetobacter baumannii [29]
  MIC: 1.4 µM (≈ 3.76 µg/mL)
Acinetobacter baumannii [30]
  MIC: 0.7 µM (≈ 1.88 µg/mL)
Acinetobacter baumannii [31]
  MIC: 1.5 µM (≈ 4.03 µg/mL)
Acinetobacter baumannii [32]
  MIC: 0.4 µM (≈ 1.07 µg/mL)
[33]
  HC50 at 18 h: > 708 µM
Acinetobacter baumannii [34]
  MIC: 0.7 µM (≈ 1.88 µg/mL)
Acinetobacter baumannii [35]
  MIC: 0.7 µM (≈ 1.88 µg/mL)
Acinetobacter baumannii [36]
  MIC: 0.4 µM (≈ 1.07 µg/mL)
Acinetobacter baumannii [37]
  MIC: 0.7 µM (≈ 1.88 µg/mL)
